Activity calls are given as the source filed them. The calls are words filed in the database; no cut-off is given here.
Assays:
HEK293 = assay: Cytotoxicity against human HEK293 cells assessed as reduction in cell viability measured after 24 hrs by MTT assay; type: cell-based; settings: HEK293, 24 h
Rattus norvegicus [1] = assay: Induction of hyperlocomotor activity in restraint stress induced anxiety Wistar rat model assessed as increase in total lines crossed at 2 mg/kg, po measured after 30 mins by open field test; type: functional, organism-based
Summary of the method: (§1)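 Restraint stress was applied by immobilization in a plastic restrainer for 2 h/day over 14 days. Rats received 2 mg/kg 30 min before the open field test, six per group. Inner zone time was scored as the anxiety measure and the number of total lines crossed as locomotor activity. Groups were compared with nonstressed vehicle and stressed vehicle groups.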

Rattus norvegicus [2] = assay: Anxiolytic activity in restraint stress induced anxiety Wistar rat model assessed as increase in open arm entry at 2 mg/kg, po measured after 30 mins by elevated plus maze test; type: functional, organism-based
Summary of the method: (§2)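 Rats were stressed by immobilization in a plastic restrainer for 2 h/day for 14 days. Test compounds were given at 2 mg/kg 30 min before the elevated plus maze, six rats per group. Read-outs were percent open arm entry, percent open arm time and anxiety index (higher index means more anxiety). Groups were compared with nonstressed vehicle and stressed vehicle groups.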

Rattus norvegicus [3] = assay: Anxiolytic activity in restraint stress induced anxiety Wistar rat model assessed as decrease in anxiety index at 2 mg/kg, po measured after 30 mins by elevated plus maze test; type: functional, organism-based; summary of the method: as §2
Rattus norvegicus [4] = assay: Anxiolytic activity in restraint stress induced anxiety Wistar rat model assessed as increase in time spent in inner zone at 2 mg/kg, po measured after 30 mins by open field test; type: functional, organism-based; summary of the method: as §1
[5] = Effect on locomotor activity in normal Wistar rat assessed as effect on total open arm entry at 2 mg/kg, po measured after 30 mins by elevated plus maze test; settings: in vivo, 0.5 h
Rattus norvegicus [6] = assay: Anxiolytic activity in restraint stress induced anxiety Wistar rat model assessed as increase in time spent in open arm at 2 mg/kg, po measured after 30 mins by elevated plus maze test; type: functional, organism-based; summary of the method: as §2
Rattus norvegicus [7] = assay: Anxiolytic activity in restraint stress induced anxiety Wistar rat model assessed as decrease in rearing behaviour at 2 mg/kg, po measured after 30 mins by open field test; type: functional, organism-based
Summary of the method: (§3)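 Open field test in rats stressed by immobilisation in a plastic restrainer for 2 h/day for 14 days, with non-stressed controls. Animals received 2 mg/kg acutely 30 min before testing, six rats per group. Readouts were inner zone time, outer zone time, total lines crossed (locomotion) and rearing (exploration).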

Rattus norvegicus [8] = assay: Anxiolytic activity in restraint stress induced anxiety Wistar rat model assessed as decrease in time spent in outer zone at 2 mg/kg, po measured after 30 mins by open field test; type: functional, organism-based; summary of the method: as §3

`COc1ccc2c(c1)Cc1cc(Cl)ccc1NC2` showed an IC50 (HEK293) of 2.29 µM.

Compound `COc1cc2c(c(OC)c1)CNc1ccccc1C2` has an IC50 (HEK293) of 6.44 µM.

`COc1ccc2c(c1)Cc1c(F)cccc1NC2` showed an IC50 (HEK293) of 0.77 µM.

Work on `COc1ccc2c(c1)Cc1cc3c(cc1NC2)OCO3` yielded an IC50 (HEK293) of 14.5 µM.

In the case of `COc1ccc2c(c1)Cc1ccc(Cl)cc1NC2`, the IC50 (HEK293) is reported as 12.6 µM, the Activity (Rattus norvegicus [1]) is reported as “Active” and the Activity (Rattus norvegicus [2]) is reported as “Active”. The Activity (Rattus norvegicus [3]) was “Active”, the Activity (Rattus norvegicus [4]) was “Active” and the Activity [5] was “Non-Toxic”. For the same compound, the Activity (Rattus norvegicus [6]) was “Active”.

For `COc1ccc2c(c1)Cc1ccccc1NC2`, the IC50 (HEK293) was 65.7 µM, the Activity (Rattus norvegicus [1]) was “Active” and the Activity (Rattus norvegicus [2]) was “Active”. For the same compound, the Activity (Rattus norvegicus [3]) was “Active”, the Activity (Rattus norvegicus [4]) was “Active” and the Activity [5] was “Non-Toxic”. The Activity (Rattus norvegicus [6]) was “Active”.

In the case of `COc1ccc2c(c1)NCc1ccc(Oc3ccccc3)cc1C2`, the IC50 (HEK293) is reported as 2.12 µM.

Compound `COc1ccc2c(c1)Cc1ccc(OC)cc1NC2` has an IC50 (HEK293) of 1.09 µM.

For `COc1ccc2c(c1)CCc1ccccc1NC2`, the IC50 (HEK293) was 14.1 µM.

`c1ccc(Oc2ccc3c(c2)Cc2ccccc2NC3)cc1` gave an IC50 (HEK293) of 4.43 µM.

With `CN1C(=O)CN=C(c2ccccc2)c2cc(Cl)ccc21` [DIAZEPAM] the IC50 (HEK293) was 87.9 µM, the Activity (Rattus norvegicus [1]) was “Active” and the Activity (Rattus norvegicus [7]) was “Active”. For the same compound, the Activity (Rattus norvegicus [2]) was “Active”, the Activity (Rattus norvegicus [3]) was “Active” and the Activity (Rattus norvegicus [4]) was “Active”. The Activity (Rattus norvegicus [8]) was “Active” and the Activity (Rattus norvegicus [6]) was “Active”.

With `COc1ccc2c(c1)Cc1cc(F)ccc1NC2` the IC50 (HEK293) was 0.16 µM, the Activity (Rattus norvegicus [1]) was “Active” and the Activity (Rattus norvegicus [2]) was “Active”. The Activity (Rattus norvegicus [3]) was “Active”, the Activity (Rattus norvegicus [4]) was “Active” and the Activity [5] was “Non-Toxic”. For the same compound, the Activity (Rattus norvegicus [6]) was “Active”.

For `Clc1ccc2c(c1)NCc1ccc(Oc3ccccc3)cc1C2`, the IC50 (HEK293) was 14.2 µM, the Activity (Rattus norvegicus [1]) was “Active” and the Activity (Rattus norvegicus [2]) was “Active”. The Activity (Rattus norvegicus [3]) was “Active”, the Activity (Rattus norvegicus [4]) was “Active” and the Activity [5] was “Non-Toxic”. The Activity (Rattus norvegicus [6]) was “Active”.

In the case of `COc1ccc2c(c1)Cc1cccc(F)c1NC2`, the IC50 (HEK293) is reported as 6.19 µM.

With `Fc1cccc2c1NCc1ccc(Oc3ccccc3)cc1C2` the IC50 (HEK293) was 13.7 µM, the Activity (Rattus norvegicus [1]) was “Active” and the Activity (Rattus norvegicus [2]) was “Active”. For the same compound, the Activity (Rattus norvegicus [3]) was “Active”, the Activity (Rattus norvegicus [4]) was “Active” and the Activity [5] was “Non-Toxic”. For the same compound, the Activity (Rattus norvegicus [6]) was “Active”.
